Consider 7 molecules from ChEMBL document CHEMBL3813699, “Structure-Activity Relationships of a Diverse Class of Halogenated Phenazines That Targets Persistent, Antibiotic-Tolerant Bacterial Biofilms and Mycobacterium tuberculosis” (J Med Chem, 2016).

The structures appear in SMILES notation. ≈ marks a conversion by molar mass, not a printed value.

In data set [1] the test system is Staphylococcus aureus. Put plainly: Antibiofilm activity against methicillin-resistant Staphylococcus aureus BAA-44 assessed as biofilm eradication incubated for 24 hrs by CBD assay. Type of data set: functional. The note with it: for MBC: Staphylococcus aureus, BAA-44, 24 h. In a few lines:
(§1)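 Calgary Biofilm Device: pegs inoculated with mid-log culture diluted 1,000-fold in TSB + 0.5% glucose, 24 h 37 °C; washed pegs challenged with 2-fold dilutions 24 h 37 °C; pegs moved to fresh TSBG 24 h; MBEC = lowest concentration leaving no turbidity; 2–6 independent experiments.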

A further data set concerns HeLa. Put plainly: Cytotoxicity against human HeLa cells after 24 hrs by LDH release assay. The format is cell-based. In a few lines:
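HeLa in DMEM + 10% FBS, 37 °C 5% CO2, at 70–80% confluence treated with 25, 50, 100 µM for 24 h; DMSO vehicle; Triton X-100 2% v/v max-LDH control, medium-only negative; supernatant with LDH reaction mix 30 min room temperature, stopped, absorbance 490 nm.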

The test system of data set [2] is Enterococcus faecium. Put plainly: Antibacterial activity against vancomycin-resistant Enterococcus faecium ATCC 700221 incubated for 16 to 18 hrs by broth microdilution method. Type of data set: functional. (In general: Dilution methods test growth across graded concentrations, often in twofold steps.)
The test system of data set [3] is Staphylococcus aureus. Put plainly: Antibiofilm activity against methicillin-resistant Staphylococcus aureus BAA-1707 assessed as biofilm eradication incubated for 24 hrs by CBD assay. The note with it: for MBC: Staphylococcus aureus, BAA-1707, 24 h. The format is functional. In a few lines:
as §1

Data set [4] relates to Staphylococcus aureus. Put plainly: Antibacterial activity against methicillin-resistant Staphylococcus aureus clinical isolate 2 incubated for 16 hrs by broth microdilution method in presence of Fe2+. The format is functional. The note with it: isolate 2, 16 h.
The nature of data set [5]: Induction of hemolysis in human RBC at 200 uM incubated for 1 hr. The format is cell-based, Erythrocyte. The note with it: red blood cells, read-out: Activity. In a few lines: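 Human RBCs (EDTA), washed three times in Tris-buffered saline pH 7.2; 2% hRBC with compound at final 200 µM, 1 h 37 °C; supernatant OD405; % hemolysis relative to DMSO (0%) and Triton X (100%).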

Data set [6] relates to Staphylococcus epidermidis. Put plainly: Antibacterial activity against methicillin-resistant Staphylococcus epidermidis ATCC 35984 assessed as biofilm eradication incubated for 24 hrs by CBD assay. Type of data set: functional. The note with it: for MBC: Staphylococcus epidermidis, ATCC 35984, 24 h. In a few lines:
as §1

In data set [7] the test system is Staphylococcus aureus. Put plainly: Antibacterial activity against methicillin-resistant Staphylococcus aureus clinical isolate 2 incubated for 16 hrs by broth microdilution method in presence of Cu2+. The note with it: isolate 2, 16 h. The format is functional.
The test system of data set [8] is Staphylococcus aureus. Put plainly: Antibiofilm activity against methicillin-resistant Staphylococcus aureus isolate 2 assessed as biofilm eradication incubated for 24 hrs by CBD assay. Type of data set: functional. The note with it: for MBC: Staphylococcus aureus, isolate 2, 24 h. In a few lines:
as §1

For data set [9], the system named is Enterococcus faecium. Put plainly: Antibiofilm activity against […]-resistant Enterococcus faecium ATCC 700221 assessed as biofilm eradication incubated for 24 hrs by CBD assay. The format is functional. The note with it: for MBC: Enterococcus faecium, ATCC 700221, 24 h. In a few lines:
as §1

Data set [10] concerns Staphylococcus aureus. Put plainly: Antibacterial activity against methicillin-resistant Staphylococcus aureus clinical isolate 2 incubated for 16 hrs by broth microdilution method. The format is functional. The note with it: isolate 2, 16 h.
Data set [11] deals with Staphylococcus aureus. Put plainly: Ratio of MIC for methicillin-resistant Staphylococcus aureus clinical isolate 2 in absence and presence of Cu2+. The format is functional.
The test system of data set [12] is Staphylococcus aureus. Put plainly: Antibacterial activity against methicillin-resistant Staphylococcus aureus clinical isolate 2 incubated for 16 hrs by broth microdilution method in presence of tiron. The format is functional. The note with it: isolate 2, 16 h.
The nature of data set [13]: Aqueous solubility of compound in media after 16 hrs. Type of data set: physicochemical.
Data set [14] relates to Mycobacterium tuberculosis. Put plainly: Antibacterial activity against Mycobacterium tuberculosis H37Ra ATCC 25177 after 7 days by two-fold serial dilution method. The note with it: H37Ra ATCC 25177, 168 h. Type of data set: functional.
Data set [15] deals with Staphylococcus aureus. Put plainly: Antibacterial activity against methicillin-resistant Staphylococcus aureus clinical isolate 2 incubated for 16 to 18 hrs by broth microdilution method. The format is functional.
For data set [16], the system named is Staphylococcus aureus. Put plainly: Antibacterial activity against methicillin-resistant Staphylococcus aureus BAA-1707 incubated for 16 to 18 hrs by broth microdilution method. The format is functional.
In data set [17] the test system is Staphylococcus epidermidis. Put plainly: Antibacterial activity against methicillin-resistant Staphylococcus epidermidis ATCC 35984 incubated for 16 to 18 hrs by broth microdilution method. The format is functional.
In data set [18] the test system is Staphylococcus aureus. Put plainly: Ratio of MBEC to MBC for methicillin-resistant Staphylococcus aureus clinical isolate 2 biofilm eradication. The format is functional. In a few lines: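 From the same CBD challenge plate, MBC taken by subculturing 20 µL into 180 µL TSBG overnight at 37 °C (no turbidity); MBEC from recovered pegs in fresh TSBG 24 h; ratio MBEC:MBC against MRSA-2.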

The test system of data set [19] is Staphylococcus epidermidis. Put plainly: Antibacterial activity against Staphylococcus epidermidis ATCC 12228 incubated for 16 to 18 hrs by broth microdilution method. The format is functional.
Data set [20] relates to Staphylococcus aureus. Put plainly: Antibacterial activity against methicillin-resistant Staphylococcus aureus BAA-44 incubated for 16 to 18 hrs by broth microdilution method. Type of data set: functional.

For the molecule `Oc1c(Br)cc(I)c2nc3ccccc3nc12`, the MBEC with Staphylococcus aureus [1] was 93.8 µM; with Staphylococcus aureus [3] it was 93.8 µM; in data set [6], 188 µM; in the data set on Staphylococcus aureus [8] it was 62.5 µM; in the data set on Enterococcus faecium [9], 5.9 µM. The MBC with Staphylococcus aureus [1] was found to be 46.9 µM (≈ 18.8 µg/mL); in the data set with Staphylococcus aureus [3], 23.5 µM (≈ 9.42 µg/mL); in data set [6], 11.7 µM (≈ 4.69 µg/mL); in the data set with Staphylococcus aureus [8], 31.3 µM (≈ 12.6 µg/mL); with Enterococcus faecium [9] it was 3 µM (≈ 1.2 µg/mL). Also, the half-inhibitory concentration (IC50) (in general, the concentration at which inhibition is half-maximal) in the data set with HeLa is greater than 100 µM. The figures for the MIC against Enterococcus faecium [2], in the data set on Staphylococcus aureus [4] and in the data set on Staphylococcus aureus [7] were 6.25 µM (≈ 2.51 µg/mL), 6.25 µM and 50 µM, respectively. Also, the hemolysis at 1 h, 200 µM in [5] was found to be 2.9%.

For the molecule `CN(C)[C@@H]1C(O)=C(C(N)=O)C(=O)[C@@]2(O)C(O)=C3C(=O)c4c(O)cccc4[C@@](C)(O)[C@H]3C[C@@H]12` [TETRACYCLINE], the MIC – broadly, the lowest concentration that inhibits growth of the organism – with Staphylococcus aureus [4] worked out at 18.8 µM; against Staphylococcus aureus [10], 1.17 µM (≈ 0.52 µg/mL); in the data set on Staphylococcus aureus [7], 1.56 µM. The Ratio with Staphylococcus aureus [11] was less than 2.

On to `Oc1ccc(I)c2nc3cc(Cl)c(Cl)cc3nc12`, for which the MBEC in the data set with Staphylococcus aureus [1] is greater than 200 µM; with Staphylococcus aureus [3] it was greater than 200 µM; in data set [6] it was 75 µM; with Staphylococcus aureus [8] it was 37.5 µM. Besides, the MBC in the data set on Staphylococcus aureus [1] was 75 µM (≈ 29.3 µg/mL); in the data set with Staphylococcus aureus [3] it was 75 µM (≈ 29.3 µg/mL); in [6], 9.38 µM (≈ 3.67 µg/mL); with Staphylococcus aureus [8] it was 25 µM (≈ 9.77 µg/mL); in the data set with Enterococcus faecium [9], 3.13 µM (≈ 1.22 µg/mL). The same molecule gave an IC50 in the data set on HeLa greater than 100 µM. Moreover, the MIC was found to be 0.2 µM in the data set with Staphylococcus aureus [12]; 3.13 µM (≈ 1.22 µg/mL) with Enterococcus faecium [2]; 3.13 µM with Staphylococcus aureus [4]; 3.13 µM (≈ 1.22 µg/mL) in data set [14]; 0.39 µM (≈ 0.152 µg/mL) against Staphylococcus aureus [15]; 0.15 µM (≈ 0.0586 µg/mL) in the data set on Staphylococcus aureus [16]. Further, the MIC in [17] amounted to 0.78 µM (≈ 0.305 µg/mL). Besides, in [13], the concentration in solution (solubility at 16 h) came to 200 µM (≈ 78.2 µg/mL). For the same molecule, the hemolysis at 1 h, 200 µM in [5] turned out to be 1.4%.

Turning to `C[C@H]1c2cccc(O)c2C(=O)C2=C(O)[C@]3(O)C(=O)C(C(N)=O)=C(O)[C@@H](N(C)C)[C@@H]3[C@@H](O)[C@@H]21.O` [DOXYCYCLINE], the Ratio in the data set with Staphylococcus aureus [18] was greater than 23. Further, in the data set with Staphylococcus aureus [8], the MBEC is 46.9 µM and the MBC came out at 2 µM.

With `CO[C@H]1/C=C/O[C@@]2(C)Oc3c(C)c(O)c4c(O)c(c(/C=N/N5CCN(C)CC5)c(O)c4c3C2=O)NC(=O)/C(C)=C\C=C\[C@H](C)[C@H](O)[C@@H](C)[C@@H](O)[C@@H](C)[C@H](OC(C)=O)[C@@H]1C` [RIFAMPIN], in the data set with Staphylococcus aureus [18], the Ratio was greater than 23. For the same molecule, the MIC (against Staphylococcus aureus [15]; in [19]; in data set [17]) was 0.1 µM (≈ 0.0823 µg/mL) throughout. The MBEC in [6] turned out to be 15.6 µM; in the data set on Staphylococcus aureus [8] it was 46.9 µM. Moreover, the MBC in data set [6] stood at 3 µM (≈ 2.47 µg/mL); in the data set with Staphylococcus aureus [8], 2 µM (≈ 1.65 µg/mL).

In the case of `Oc1ccc(Br)c2nc3cc(Br)c(Br)cc3nc12`, the MIC with Staphylococcus aureus [12] is 0.1 µM; against Enterococcus faecium [2] it was 6.25 µM (≈ 2.71 µg/mL); with Staphylococcus aureus [4], 25 µM; against Staphylococcus aureus [15], 1.56 µM (≈ 0.675 µg/mL); in the data set with Staphylococcus aureus [10], 12.5 µM (≈ 5.41 µg/mL); with Staphylococcus aureus [16], 0.56 µM (≈ 0.242 µg/mL). Also, the MIC in the data set with Staphylococcus aureus [7] was greater than 100 µM; against Staphylococcus aureus [20] it was 1.56 µM (≈ 0.675 µg/mL); in data set [17], 3.13 µM (≈ 1.35 µg/mL). Besides, the hemolysis at 1 h, 200 µM in data set [5] was no more than 1%. Besides, the MBEC (in [6]; in the data set with Staphylococcus aureus [8]; in the data set with Enterococcus faecium [9]) was greater than 200 µM throughout. The MBC (in data set [6]; in the data set with Staphylococcus aureus [8]; with Enterococcus faecium [9]) was greater than 200 µM each time.

With `CN[C@@H]1[C@H](O[C@H]2[C@H](O[C@H]3[C@H](O)[C@@H](O)[C@H](N=C(N)N)[C@@H](O)[C@@H]3N=C(N)N)O[C@@H](C)[C@]2(O)C=O)O[C@@H](CO)[C@H](O)[C@H]1O` [STREPTOMYCIN], the MIC in [14] is 1.32 µM (≈ 0.768 µg/mL).
